In brackets after ≈: the same amount, converted by molar mass. Where a SMILES comes first, the peptide text is derived from it. [ ]: non-standard residue; d: D form. 3Abz = Nc1cccc(C(=O)O)c1; Orn = NCCC[CH](N)C(=O)O
Assays:
[1] = (§1) Stability in human plasma assessed as compound degradation after 24 hrs by RP-HPLC analysis; type: ADME, cell-free; conditions: read-out: Drug degradation
How it was run: (§2)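 Compound (1 mg/mL stock in water; 50 µL) added to 1 mL fresh heparinized human plasma and held at 37 °C. Samples taken at 30 min, 1, 2, 6, 12 and 24 h. Proteins precipitated with 95% ethanol, cooled at 4 °C for 15 min and centrifuged at 18,000 g. Supernatant analyzed by RP-HPLC with UV detection at 280 nm.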

Plasma [2] = experiment: Stability in human plasma assessed as compound degradation after 12 hrs by RP-HPLC analysis; type: ADME, cell-free; how it was run: as §2
Staphylococcus aureus [3] = experiment: Antibacterial activity against methicillin-resistant Staphylococcus aureus ATCC BAA-1720 assessed as growth inhibition after 18 hrs by CLSI microdilution broth assay; type: functional; conditions: ATCC BAA-1720, 18 h
How it was run: (§3)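 Modified CLSI broth microdilution in Mueller-Hinton broth. Wells held 90 µL of about 2 × 10^5 CFU/mL inoculum plus 10 µL of serially diluted peptidomimetic, range 0.7-100 µg/mL. Plates were incubated overnight with agitation at 37 °C and absorbance read at 600 nm after 18 h. Controls: inoculum without compound, and uninoculated broth. Run in triplicate.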

[4] = Selectivity ratio of HC50 for hemolysis in human RBC to MIC for Staphylococcus aureus
Escherichia coli = experiment: Antibacterial activity against Escherichia coli MTCC 723 assessed as growth inhibition after 18 hrs by CLSI microdilution broth assay; type: functional; conditions: MTCC 723, 18 h
trypsin = experiment: Proteolytic stability assessed as trypsin (unknown origin)-mediated compound degradation by measuring compound remaining after 4 days by RP-HPLC analysis; type: ADME; conditions: human, trypsin; read-out: Stability
How it was run: (§4)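 Compound at 1 mg/mL in 0.1 M NH4HCO3 (pH 8.2) combined with trypsin or α-chymotrypsin solution (1 mg enzyme per 50 mL of the same buffer) at 37 °C. Aliquots taken over time and quenched with 10% formic acid. Remaining compound quantified by C18 RP-HPLC. An enzyme-free control was run for each test.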

[5] = Stability in human plasma assessed as compound degradation after 30 mins by RP-HPLC analysis; type: ADME, cell-free; conditions: read-out: Drug degradation; how it was run: as §2
HaCaT [6] = experiment: Cytotoxicity against human HaCaT cells assessed as decrease in cell viability after 24 hrs by MTT assay; type: cell-based
How it was run: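 HaCaT keratinocytes grown as a monolayer in DMEM with 10% FBS and penicillin/streptomycin, 37 °C, 5% CO2. Seeded 24 h, then exposed to compound for 24 h. MTT (5 mg/mL stock in PBS) added for 4 h; formazan dissolved in isopropanol and read at 570 nm. Growth inhibition calculated relative to medium-only controls. Two independent experiments in triplicate.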

Staphylococcus aureus [7] = experiment: Antibacterial activity against Staphylococcus aureus MTCC 3160 assessed as growth inhibition after 18 hrs by CLSI microdilution broth assay; type: functional; conditions: MTCC 3160, 18 h
[8] = tested on: Staphylococcus epidermidis; experiment: Antibacterial activity against methicillin-resistant Staphylococcus epidermidis ATCC 51625 assessed as growth inhibition after 18 hrs by CLSI microdilution broth assay; type: functional; conditions: ATCC 51625, 18 h; how it was run: as §3
alpha chymotrypsin = experiment: Proteolytic stability assessed as alpha chymotrypsin (unknown origin)-mediated compound degradation by measuring compound remaining after 4 days by RP-HPLC analysis; type: ADME; conditions: human, read-out: Stability; how it was run: as §4
Pseudomonas aeruginosa = experiment: Antibacterial activity against Pseudomonas aeruginosa MTCC 2295 assessed as growth inhibition after 18 hrs by CLSI microdilution broth assay; type: functional; conditions: MTCC 2295, 18 h
Bacillus subtilis = experiment: Antibacterial activity against Bacillus subtilis MTCC 2763 assessed as growth inhibition after 18 hrs by CLSI microdilution broth assay; type: functional; conditions: MTCC 2763, 18 h
[9] = Retention time of the compound by HPLC analysis; type: physicochemical
How it was run: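 Analytical RP-HPLC on a C18 column (5 µm, 4.6 × 250 mm) at room temperature. Run a linear gradient of 0.5-60% acetonitrile containing 0.05% TFA against water containing 0.05% TFA at 0.5 mL/min.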

HaCaT [10] = experiment: Cytotoxicity against human HaCaT cells at 100 to 500 ug/ml after 24 hrs by LDH release assay; type: cell-based
How it was run: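 HaCaT cells (DMEM with 10% FBS, 37 °C, 5% CO2) seeded for 24 h, then treated with varying concentrations for 24 h. LDH measured at 490 nm in both supernatant and trypsinized cell lysate with a non-radioactive kit. % release = supernatant/(supernatant + lysate) × 100. Two independent experiments in triplicate.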

[11] = Induction of hemolysis in human RBC assessed as hemoglobin release after 1 hr by microtiter plate reader analysis; type: cell-based, Erythrocyte; conditions: for HC10: erythrocyte, 1 h; for HC50 at 1 h: red blood cells
How it was run: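 Freshly isolated human RBCs washed three times in PBS (35 mM phosphate, 150 mM NaCl, pH 7.2) and used as a 4% (v/v) suspension. Mixed 1:1 with twofold serial dilutions of compound, incubated 1 h at 37 °C without agitation, then centrifuged. Supernatant A540 read. PBS defined 0% and 1% Triton X-100 defined 100% lysis; HC50 and HC10 derived.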

Plasma [12] = experiment: as §1; type: ADME, cell-free; conditions: 24 h; how it was run: as §2

SMILES | metabolised at 24 h [1] [%] | Stability (Plasma [2]) | MIC (Staphylococcus aureus [3]) [µg/mL] | Selectivity ratio [4] | MIC (Escherichia coli) [µg/mL] | remaining at 96 h (trypsin) [%] | metabolised at 0.5 h [5] [%] | Activity (HaCaT [6]) | MIC (Staphylococcus aureus [7]) [µg/mL] | MIC [8] [µg/mL] | remaining at 96 h (alpha chymotrypsin) [%] | MIC (Pseudomonas aeruginosa) [µg/mL] | MIC (Bacillus subtilis) [µg/mL] | Retention_time [9] [min] | Activity (HaCaT [10]) | HC10 [11] [µg/mL] | HC50 at 1 h [11] [µg/mL] | Stability (Plasma [12])
N=C(N)NCCCC(NC(=O)C(Cc1c[nH]c2ccccc12)NC(=O)C(Cc1c[nH]c2ccccc12)NC(=O)C(CCCNC(=N)N)NC(=O)C(N)Cc1c[nH]c2ccccc12)C(N)=O (stereo not drawn) (H-WRWWR-NH2; configuration not given here) | 18 | Stable | 17.5 (≈ 19.7 µM) | 13.3 | 40 (≈ 45 µM) | 21 | 5.31 | Dose-dependent effect | 15 (≈ 16.9 µM) | 20 (≈ 22.5 µM) | 44 | 70 (≈ 78.8 µM) | 50 (≈ 56.3 µM) | 30.604 | Toxic | 60 | 200 | 
N=C(N)NCCCC(NC(=O)C(CCCNC(=N)N)NC(=O)c1cccc(NC(=O)C(CCCNC(=N)N)NC(=O)C(N)Cc2c[nH]c3ccccc23)c1)C(N)=O (stereo not drawn) (H-WR[3Abz]RR-NH2; configuration not given here) |  |  | 120 (≈ 152 µM) | > 5 | > 200 |  |  |  | 100 (≈ 126 µM) | 100 (≈ 126 µM) |  | > 200 | 170 (≈ 215 µM) | 22.64 |  | 325 | > 500 | 
N=C(N)NCCCC(NC(=O)C(Cc1c[nH]c2ccccc12)NC(=O)c1cccc(NC(=O)C(CCCNC(=N)N)NC(=O)C(N)Cc2c[nH]c3ccccc23)c1)C(N)=O (stereo not drawn) (H-WR[3Abz]WR-NH2; configuration not given here) |  |  | 50 (≈ 60.9 µM) | 6.66 | 150 (≈ 183 µM) |  |  |  | 60 (≈ 73.1 µM) | 75 (≈ 91.4 µM) |  | 120 (≈ 146 µM) | 75 (≈ 91.4 µM) | 24.982 |  | 220 | 400 | 
N=C(N)NCCCC(NC(=O)C(CCCNC(=N)N)NC(=O)c1cccc(NC(=O)C(CCCNC(=N)N)NC(=O)C(Cc2c[nH]c3ccccc23)NC(=O)C(N)Cc2c[nH]c3ccccc23)c1)C(N)=O (stereo not drawn) (H-WWR[3Abz]RR-NH2; configuration not given here) |  |  | 50 (≈ 51.2 µM) | 7.6 | 75 (≈ 76.8 µM) |  |  |  | 50 (≈ 51.2 µM) | 50 (≈ 51.2 µM) |  | 100 (≈ 102 µM) | 70 (≈ 71.6 µM) | 27.34 |  | 200 | 380 | 
N=C(N)NCCCC(NC(=O)c1cccc(NC(=O)C(Cc2c[nH]c3ccccc23)NC(=O)C(N)Cc2c[nH]c3ccccc23)c1)C(N)=O (stereo not drawn) (H-WW[3Abz]R-NH2; configuration not given here) |  |  | 200 (≈ 301 µM) | 2 | 150 (≈ 226 µM) |  |  |  | 120 (≈ 181 µM) | > 200 |  | 170 (≈ 256 µM) | 150 (≈ 226 µM) | 28.661 |  | 100 | 240 | 
N=C(N)NCCCC(NC(=O)C(CCCNC(=N)N)NC(=O)c1cccc(NC(=O)C(Cc2c[nH]c3ccccc23)NC(=O)C(N)Cc2c[nH]c3ccccc23)c1)C(N)=O (stereo not drawn) (H-WW[3Abz]RR-NH2; configuration not given here) |  |  | 50 (≈ 60.9 µM) | 8 | 120 (≈ 146 µM) |  |  |  | 50 (≈ 60.9 µM) | 75 (≈ 91.4 µM) |  | 125 (≈ 152 µM) | 70 (≈ 85.3 µM) | 25.377 |  | 150 | 400 | 
NCCCC(NC(=O)C(Cc1c[nH]c2ccccc12)NC(=O)C(Cc1c[nH]c2ccccc12)NC(=O)C(CCCN)NC(=O)C(N)Cc1c[nH]c2ccccc12)C(N)=O (stereo not drawn) (H-W[Orn]WW[Orn]-NH2; configuration not given here) |  |  | 50 (≈ 62.2 µM) | 4.5 | 70 (≈ 87.1 µM) | 82 | 4.72 | Dose-dependent effect | 50 (≈ 62.2 µM) | 70 (≈ 87.1 µM) | 44 | 150 (≈ 187 µM) | 120 (≈ 149 µM) | 28.309 | Toxic | 65 | 225 | Stable
NCCCC(NC(=O)C(CCCN)NC(=O)c1cccc(NC(=O)C(Cc2c[nH]c3ccccc23)NC(=O)C(CCCN)NC(=O)C(N)Cc2c[nH]c3ccccc23)c1)C(N)=O (stereo not drawn) (H-W[Orn]W[3Abz][Orn][Orn]-NH2; configuration not given here) |  |  | 25 (≈ 29.4 µM) | 18 | 70 (≈ 82.3 µM) |  |  |  | 25 (≈ 29.4 µM) | 20 (≈ 23.5 µM) |  | 75 (≈ 88.1 µM) | 40 (≈ 47 µM) | 24.782 |  | 175 | 450 | 
NCCCC(NC(=O)C(Cc1c[nH]c2ccccc12)NC(=O)c1cccc(NC(=O)C(CCCN)NC(=O)C(CCCN)NC(=O)C(N)Cc2c[nH]c3ccccc23)c1)C(N)=O (stereo not drawn) (H-W[Orn][Orn][3Abz]W[Orn]-NH2; configuration not given here) |  |  | 50 (≈ 58.8 µM) | 12.5 | 75 (≈ 88.1 µM) |  |  |  | 40 (≈ 47 µM) | 40 (≈ 47 µM) |  | 100 (≈ 118 µM) | 75 (≈ 88.1 µM) | 24.193 |  | 170 | 500 | 
NCCCC(N)C(=O)NC(Cc1c[nH]c2ccccc12)C(=O)NC(Cc1c[nH]c2ccccc12)C(=O)Nc1cccc(C(=O)NC(CCCN)C(=O)NC(CCCN)C(N)=O)c1 (stereo not drawn) (H-[Orn]WW[3Abz][Orn][Orn]-NH2; configuration not given here) |  |  | 50 (≈ 58.8 µM) | 8.8 | 100 (≈ 118 µM) |  |  |  | 50 (≈ 58.8 µM) | 50 (≈ 58.8 µM) |  | 100 (≈ 118 µM) | 100 (≈ 118 µM) | 23.979 |  | 150 | 440 | 
NCCCC(N)C(=O)NC(Cc1c[nH]c2ccccc12)C(=O)Nc1cccc(C(=O)NC(Cc2c[nH]c3ccccc23)C(=O)NC(CCCN)C(N)=O)c1 (stereo not drawn) (H-[Orn]W[3Abz]W[Orn]-NH2; configuration not given here) |  |  | 20 (≈ 27.1 µM) | > 28.6 | 50 (≈ 67.9 µM) |  |  |  | 17.5 (≈ 23.7 µM) | 15 (≈ 20.4 µM) |  | 40 (≈ 54.3 µM) | 50 (≈ 67.9 µM) | 24.231 |  | 190 | > 500 | 
NCCCC(N)C(=O)NC(CCCN)C(=O)NC(Cc1c[nH]c2ccccc12)C(=O)NC(Cc1c[nH]c2ccccc12)C(=O)NC(CCCN)C(N)=O (stereo not drawn) (H-[Orn][Orn]WW[Orn]-NH2; configuration not given here) |  |  | 100 (≈ 137 µM) | 4.42 | 120 (≈ 164 µM) |  |  |  | 70 (≈ 95.6 µM) | 100 (≈ 137 µM) |  | 150 (≈ 205 µM) | 100 (≈ 137 µM) | 26.672 |  | 100 | 310 | 
NCCCC(N)C(=O)NC(CCCN)C(=O)NC(Cc1c[nH]c2ccccc12)C(=O)Nc1cccc(C(=O)NC(Cc2c[nH]c3ccccc23)C(=O)NC(CCCN)C(N)=O)c1 (stereo not drawn) (H-[Orn][Orn]W[3Abz]W[Orn]-NH2; configuration not given here) |  |  | 10.2 (≈ 12 µM) | 60 | 40 (≈ 47 µM) |  |  |  | 7.5 (≈ 8.81 µM) | 12.5 (≈ 14.7 µM) |  | 50 (≈ 58.8 µM) | 40 (≈ 47 µM) | 24.231 |  | 120 | 450 | 

Reference: ChEMBL document CHEMBL3286351, “Antibacterial evaluation of structurally amphipathic, membrane active small cationic peptidomimetics: synthesized by incorporating 3-amino benzoic acid as peptidomimetic element” (Eur J Med Chem, 2014)
